Series [1] is described as follows: Cytotoxicity against human NIH-H460 cells assessed as cell viability at 50 nM after 48 hrs by MTT assay relative to control.
The species entered for another series is Homo sapiens. The series is described as follows: Induction of Nur77 expression in human NIH-H460 cells AT 20 nM after 3 hrs by Western blot analysis. The series is classed as functional, cell-based. A digest of the protocol:
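NIH-H460 cancer cells were exposed to probes at 20 nM for 3 h. Nur77 protein was detected by western blotting with an anti-Nur77 antibody. DMSO served as the blank, and the underivatized biotin linker hydrazides were the negative controls.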
In general terms: Immunoblotting shows a protein as a band on a membrane.

The target in series [2] is Streptavidin (Streptomyces avidinii) (UniProt P22629). Briefly: Binding affinity to Streptomyces avidinii streptavidin at 1 mM after 2 hrs by HABA dye-based UV-vis spectroscopic analysis.
Streptavidin (Streptomyces avidinii), sequence (P22629 whole entry): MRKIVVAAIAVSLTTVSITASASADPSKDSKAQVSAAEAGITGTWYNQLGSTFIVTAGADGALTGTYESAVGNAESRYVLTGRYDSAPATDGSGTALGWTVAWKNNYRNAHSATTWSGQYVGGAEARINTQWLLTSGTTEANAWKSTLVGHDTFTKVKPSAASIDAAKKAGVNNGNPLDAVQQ

Calls of active or inactive are those of the source. The calls are words filed in the database; no cut-off is given here.

This is an account of results in ChEMBL document CHEMBL4422650, “Design and synthesis of biotinylated cardiac glycosides for probing Nur77 protein inducting pathway” (Bioorg Med Chem Lett, 2019).

The term viability denotes a per cent measure of how many cells are alive, often set against a control. For the compound `C[C@@H]1O[C@@H](O[C@H]2CC[C@]3(/C=N/NC(=O)CCCNC(=O)CCCC[C@@H]4SC[C@@H]5NC(=O)N[C@@H]54)[C@H]4C[C@@H](O)[C@]5(C)[C@@H](C6=CC(=O)OC6)CC[C@]5(O)[C@@H]4CC[C@]3(O)C2)[C@H](O)[C@H](O)[C@H]1O`, in series [1], the viability at 48 h, 0.05 µM was over 90%. The result in the series listed under Homo sapiens was Active.

For `C[C@H]1O[C@@H](O[C@H]2CC[C@]3(/C=N/NC(=O)CCCC[C@@H]4SC[C@@H]5NC(=O)N[C@@H]54)[C@H]4C[C@@H](O)[C@]5(C)[C@@H](C6=CC(=O)OC6)CC[C@]5(O)[C@@H]4CC[C@]3(O)C2)[C@H](O)[C@H](O)[C@H]1O`, in series [1], the viability at 48 h, 0.05 µM was over 90%.

Regarding `NNC(=O)COCCOCCNC(=O)CCCC[C@@H]1SC[C@@H]2NC(=O)N[C@@H]21`, the viability at 48 h, 0.05 µM in series [1] is over 90%.

On to `C[C@@H]1O[C@@H](O[C@H]2CC[C@]3(C=O)[C@H]4C[C@@H](O)[C@]5(C)[C@@H](C6=CC(=O)OC6)CC[C@]5(O)[C@@H]4CC[C@]3(O)C2)[C@H](O)[C@H](O)[C@H]1O`, for which the outcome in the series filed under Homo sapiens was Active.

For `C[C@@H]1O[C@@H](O[C@H]2CC[C@]3(/C=N/NC(=O)CCCCCNC(=O)CCCC[C@@H]4SC[C@@H]5NC(=O)N[C@@H]54)[C@H]4C[C@@H](O)[C@]5(C)[C@@H](C6=CC(=O)OC6)CC[C@]5(O)[C@@H]4CC[C@]3(O)C2)[C@H](O)[C@H](O)[C@H]1O`, the viability at 48 h, 0.05 µM in series [1] is over 90%. Besides, the outcome (in the series filed under Homo sapiens; in series [2]) was Active.

With `C[C@@H]1O[C@@H](O[C@H]2CC[C@]3(/C=N/NC(=O)CNC(=O)CCCC[C@@H]4SC[C@@H]5NC(=O)N[C@@H]54)[C@H]4C[C@@H](O)[C@]5(C)[C@@H](C6=CC(=O)OC6)CC[C@]5(O)[C@@H]4CC[C@]3(O)C2)[C@H](O)[C@H](O)[C@H]1O`, the viability at 48 h, 0.05 µM in series [1] was over 90%. Further, the result in the series filed under Homo sapiens was Active.

Regarding `NNC(=O)CCCCCNC(=O)CCCC[C@@H]1SC[C@@H]2NC(=O)N[C@@H]21`, the viability at 48 h, 0.05 µM in series [1] was over 90%.

`C[C@H]1O[C@@H](O[C@H]2CC[C@]3(/C=N/NC(=O)CCCNC(=O)CCCC[C@@H]4SC[C@@H]5NC(=O)N[C@@H]54)[C@H]4C[C@@H](O)[C@]5(C)[C@@H](C6=CC(=O)OC6)CC[C@]5(O)[C@@H]4CC[C@]3(O)C2)[C@H](O)[C@H](O)[C@H]1O`: in series [1], the viability at 48 h, 0.05 µM is over 90%. In addition, in the series filed under Homo sapiens, the result was Active.

Turning to `C[C@H]1O[C@@H](O[C@H]2CC[C@]3(/C=N/NC(=O)COCCOCCOCCNC(=O)CCCC[C@@H]4SC[C@@H]5NC(=O)N[C@@H]54)[C@H]4C[C@@H](O)[C@]5(C)[C@@H](C6=CC(=O)OC6)CC[C@]5(O)[C@@H]4CC[C@]3(O)C2)[C@H](O)[C@H](O)[C@H]1O`, in series [1], the viability at 48 h, 0.05 µM was over 90%. Further, in the series listed under Homo sapiens, the result was Active.

On to `C[C@H]1O[C@@H](O[C@H]2CC[C@]3(C=O)[C@H]4C[C@@H](O)[C@]5(C)[C@@H](C6=CC(=O)OC6)CC[C@]5(O)[C@@H]4CC[C@]3(O)C2)[C@H](O)[C@H](O)[C@H]1O`, for which, in the series listed under Homo sapiens, the result was Active.

In the case of `C[C@H]1O[C@@H](O[C@H]2CC[C@]3(/C=N/NC(=O)COCCOCCNC(=O)CCCC[C@@H]4SC[C@@H]5NC(=O)N[C@@H]54)[C@H]4C[C@@H](O)[C@]5(C)[C@@H](C6=CC(=O)OC6)CC[C@]5(O)[C@@H]4CC[C@]3(O)C2)[C@H](O)[C@H](O)[C@H]1O`, in series [1], the viability at 48 h, 0.05 µM was over 90%. Besides, the outcome in the series filed under Homo sapiens was Active.

In the case of `C[C@@H]1O[C@@H](O[C@H]2CC[C@]3(/C=N/NC(=O)COCCOCCOCCNC(=O)CCCC[C@@H]4SC[C@@H]5NC(=O)N[C@@H]54)[C@H]4C[C@@H](O)[C@]5(C)[C@@H](C6=CC(=O)OC6)CC[C@]5(O)[C@@H]4CC[C@]3(O)C2)[C@H](O)[C@H](O)[C@H]1O`, in series [1], the viability at 48 h, 0.05 µM is over 90%. Besides, the result in the series filed under Homo sapiens was Active.

For `C[C@H]1O[C@@H](O[C@H]2CC[C@]3(/C=N/NC(=O)CCCCCNC(=O)CCCC[C@@H]4SC[C@@H]5NC(=O)N[C@@H]54)[C@H]4C[C@@H](O)[C@]5(C)[C@@H](C6=CC(=O)OC6)CC[C@]5(O)[C@@H]4CC[C@]3(O)C2)[C@H](O)[C@H](O)[C@H]1O`, in series [1], the viability at 48 h, 0.05 µM is over 90%. Besides, the result in the series filed under Homo sapiens was Active.

Turning to `C[C@H]1O[C@@H](O[C@H]2CC[C@]3(/C=N/NC(=O)CCCCCCCNC(=O)CCCC[C@@H]4SC[C@@H]5NC(=O)N[C@@H]54)[C@H]4C[C@@H](O)[C@]5(C)[C@@H](C6=CC(=O)OC6)CC[C@]5(O)[C@@H]4CC[C@]3(O)C2)[C@H](O)[C@H](O)[C@H]1O`, the viability at 48 h, 0.05 µM in series [1] is over 90%. Moreover, the result (in the series listed under Homo sapiens; in series [2]) was Active.

Take `C[C@@H]1O[C@@H](O[C@H]2CC[C@]3(/C=N/NC(=O)COCCOCCNC(=O)CCCC[C@@H]4SC[C@@H]5NC(=O)N[C@@H]54)[C@H]4C[C@@H](O)[C@]5(C)[C@@H](C6=CC(=O)OC6)CC[C@]5(O)[C@@H]4CC[C@]3(O)C2)[C@H](O)[C@H](O)[C@H]1O`: the viability at 48 h, 0.05 µM in series [1] was over 90%. Further, the outcome in the series listed under Homo sapiens was Active.

As to `C[C@@H]1O[C@@H](O[C@H]2CC[C@]3(/C=N/NC(=O)CCCC[C@@H]4SC[C@@H]5NC(=O)N[C@@H]54)[C@H]4C[C@@H](O)[C@]5(C)[C@@H](C6=CC(=O)OC6)CC[C@]5(O)[C@@H]4CC[C@]3(O)C2)[C@H](O)[C@H](O)[C@H]1O`, in series [1], the viability at 48 h, 0.05 µM was over 90%. For the same compound, the outcome in the series listed under Homo sapiens was Active.

Consider `C[C@H]1O[C@@H](O[C@H]2CC[C@]3(/C=N/NC(=O)CNC(=O)CCCC[C@@H]4SC[C@@H]5NC(=O)N[C@@H]54)[C@H]4C[C@@H](O)[C@]5(C)[C@@H](C6=CC(=O)OC6)CC[C@]5(O)[C@@H]4CC[C@]3(O)C2)[C@H](O)[C@H](O)[C@H]1O`, for which the viability at 48 h, 0.05 µM in series [1] is over 90%. For the same compound, in the series listed under Homo sapiens, the result was Active.

On to `C[C@H]1O[C@@H](O[C@H]2CC[C@]3(/C=N/NC(=O)COCCNC(=O)CCCC[C@@H]4SC[C@@H]5NC(=O)N[C@@H]54)[C@H]4C[C@@H](O)[C@]5(C)[C@@H](C6=CC(=O)OC6)CC[C@]5(O)[C@@H]4CC[C@]3(O)C2)[C@H](O)[C@H](O)[C@H]1O`, for which, in series [1], the viability at 48 h, 0.05 µM was over 90%. For the same compound, in the series listed under Homo sapiens, the result was Active.

`C[C@@H]1O[C@@H](O[C@H]2CC[C@]3(/C=N/NC(=O)CCCCCCCNC(=O)CCCC[C@@H]4SC[C@@H]5NC(=O)N[C@@H]54)[C@H]4C[C@@H](O)[C@]5(C)[C@@H](C6=CC(=O)OC6)CC[C@]5(O)[C@@H]4CC[C@]3(O)C2)[C@H](O)[C@H](O)[C@H]1O`: the viability at 48 h, 0.05 µM in series [1] is over 90%. Further, in the series listed under Homo sapiens, the outcome was Active.

Regarding `C[C@@H]1O[C@@H](O[C@H]2CC[C@]3(/C=N/NC(=O)COCCNC(=O)CCCC[C@@H]4SC[C@@H]5NC(=O)N[C@@H]54)[C@H]4C[C@@H](O)[C@]5(C)[C@@H](C6=CC(=O)OC6)CC[C@]5(O)[C@@H]4CC[C@]3(O)C2)[C@H](O)[C@H](O)[C@H]1O`, the viability at 48 h, 0.05 µM in series [1] was over 90%.
